Test results as given in ChEMBL document CHEMBL1152488, “Synthesis and evaluation of pyrido[1,2-a]pyrimidines as inhibitors of nitric oxide synthases” (Eur J Med Chem, 2009).

Tests used:
[1] = target: Nitric oxide synthase, inducible (Homo sapiens) (UniProt P35228); test: Inhibition of human iNOS expressed in insect Sf9 cells assessed as residual activity at 100 uM by Griess assay relative to control
In short: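 Human iNOS made in Sf9 cells, incubated at 37 °C for 20 min in 50 mM triethanolamine pH 7.5 with 1 mM Mg2+, FAD/FMN 5 µM each, 0.5 mM NADPH, 10 µM H4B, CaM and 1 mM L-arginine. Compound 100 µM final. NADPH cleared with lactate dehydrogenase/pyruvate before Griess reaction (543 nm). Residual activity relative to 1% DMSO control; mean of 5 experiments.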

[2] = target: T1, Nitric oxide synthase 3 (Homo sapiens) (UniProt P29474); test: Inhibition of human eNOS assessed as residual activity at 100 uM by Griess assay relative to control
T1 sequence (whole entry): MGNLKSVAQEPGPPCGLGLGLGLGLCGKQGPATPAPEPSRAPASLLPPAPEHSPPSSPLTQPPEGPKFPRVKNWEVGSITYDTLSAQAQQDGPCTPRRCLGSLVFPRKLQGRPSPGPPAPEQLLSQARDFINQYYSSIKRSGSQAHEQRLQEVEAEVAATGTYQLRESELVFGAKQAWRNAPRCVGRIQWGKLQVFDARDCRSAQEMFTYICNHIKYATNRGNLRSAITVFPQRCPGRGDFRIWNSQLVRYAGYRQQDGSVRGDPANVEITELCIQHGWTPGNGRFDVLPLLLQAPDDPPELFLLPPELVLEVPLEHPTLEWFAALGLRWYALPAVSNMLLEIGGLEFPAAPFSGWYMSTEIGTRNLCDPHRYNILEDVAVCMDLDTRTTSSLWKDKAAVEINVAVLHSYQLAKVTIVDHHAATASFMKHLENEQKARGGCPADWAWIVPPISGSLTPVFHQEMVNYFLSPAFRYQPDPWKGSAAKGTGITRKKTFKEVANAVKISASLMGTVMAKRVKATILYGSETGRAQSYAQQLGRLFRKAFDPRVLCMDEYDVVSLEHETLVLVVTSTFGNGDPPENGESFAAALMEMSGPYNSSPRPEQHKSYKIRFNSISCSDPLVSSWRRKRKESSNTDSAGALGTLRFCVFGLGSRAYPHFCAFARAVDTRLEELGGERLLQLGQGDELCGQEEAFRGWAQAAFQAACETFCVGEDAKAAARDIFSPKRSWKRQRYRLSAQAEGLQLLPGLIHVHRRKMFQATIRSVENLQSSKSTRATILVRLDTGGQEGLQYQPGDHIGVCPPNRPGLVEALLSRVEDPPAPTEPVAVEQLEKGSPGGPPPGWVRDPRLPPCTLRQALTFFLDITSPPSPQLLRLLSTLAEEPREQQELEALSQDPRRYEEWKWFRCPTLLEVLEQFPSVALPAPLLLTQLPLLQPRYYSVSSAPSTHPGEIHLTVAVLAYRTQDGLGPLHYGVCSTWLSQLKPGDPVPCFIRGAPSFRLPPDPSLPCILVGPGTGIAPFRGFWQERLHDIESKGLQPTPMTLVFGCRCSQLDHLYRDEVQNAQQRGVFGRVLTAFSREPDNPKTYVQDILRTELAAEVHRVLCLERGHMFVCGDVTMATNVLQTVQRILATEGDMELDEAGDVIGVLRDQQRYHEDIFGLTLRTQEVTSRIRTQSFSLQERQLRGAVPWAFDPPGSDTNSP
In short: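 Human eNOS expressed in Pichia pastoris. Incubated 20 min at 37 °C in triethanolamine pH 7.5 with 0.5 mM Ca2+, CaM, H4B 10 µM, FAD/FMN 5 µM, NADPH 0.5 mM, L-arginine 1 mM and compound at 100 µM final. Nitrite read by Griess (543 nm) after LDH/pyruvate NADPH removal; % of 1% DMSO control from 5 experiments.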

[3] = target: T2, Nitric oxide synthase 3 (Bos taurus) (UniProt P29473); test: Inhibition of bovine eNOS expressed in insect Sf9 cells assessed as residual activity at 100 uM by Griess assay relative to control
T2 sequence (whole entry): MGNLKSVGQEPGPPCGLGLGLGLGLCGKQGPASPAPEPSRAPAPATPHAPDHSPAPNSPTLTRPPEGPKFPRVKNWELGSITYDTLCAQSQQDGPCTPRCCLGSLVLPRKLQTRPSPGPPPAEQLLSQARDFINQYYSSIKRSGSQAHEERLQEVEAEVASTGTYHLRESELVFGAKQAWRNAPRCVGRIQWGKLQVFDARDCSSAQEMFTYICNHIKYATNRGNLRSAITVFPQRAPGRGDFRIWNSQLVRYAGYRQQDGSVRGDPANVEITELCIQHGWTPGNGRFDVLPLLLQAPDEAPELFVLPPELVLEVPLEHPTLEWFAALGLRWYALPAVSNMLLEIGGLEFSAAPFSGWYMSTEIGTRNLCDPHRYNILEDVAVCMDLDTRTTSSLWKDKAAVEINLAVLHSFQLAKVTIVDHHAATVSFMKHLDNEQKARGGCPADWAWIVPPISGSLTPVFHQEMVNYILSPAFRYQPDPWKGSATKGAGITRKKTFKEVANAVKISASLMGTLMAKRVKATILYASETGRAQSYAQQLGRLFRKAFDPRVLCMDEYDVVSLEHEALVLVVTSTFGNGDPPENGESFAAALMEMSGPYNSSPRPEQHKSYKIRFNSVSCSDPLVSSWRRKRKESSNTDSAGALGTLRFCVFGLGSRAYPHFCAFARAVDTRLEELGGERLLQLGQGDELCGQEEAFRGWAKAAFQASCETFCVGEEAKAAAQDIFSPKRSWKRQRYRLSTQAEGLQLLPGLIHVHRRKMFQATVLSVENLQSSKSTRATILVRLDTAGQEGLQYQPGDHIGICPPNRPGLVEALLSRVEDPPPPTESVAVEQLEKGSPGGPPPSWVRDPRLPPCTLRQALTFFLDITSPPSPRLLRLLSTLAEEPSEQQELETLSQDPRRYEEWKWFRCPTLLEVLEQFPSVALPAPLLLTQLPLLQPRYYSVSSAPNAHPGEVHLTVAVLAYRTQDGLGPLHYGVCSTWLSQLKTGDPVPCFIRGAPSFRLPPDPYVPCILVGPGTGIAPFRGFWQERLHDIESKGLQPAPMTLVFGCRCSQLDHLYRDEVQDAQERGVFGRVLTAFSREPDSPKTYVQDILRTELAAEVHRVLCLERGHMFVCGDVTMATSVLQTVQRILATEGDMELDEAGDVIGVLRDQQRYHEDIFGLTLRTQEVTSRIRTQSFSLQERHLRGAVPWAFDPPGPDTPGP
In short: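 Bovine eNOS from Sf9 cells. Reaction: triethanolamine buffer pH 7.5, 0.5 mM Ca2+, 10 µg/ml CaM, 10 µM H4B, FAD, FMN, 0.5 mM NADPH, 1 mM L-arginine, with 100 µM compound, 20 min at 37 °C. After NADPH removal by LDH/pyruvate, nitrite measured by Griess at 543 nm. Expressed as % residual activity versus 1% DMSO control, 5 experiments.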

[4] = Lipophilicity, log D at pH 7.4 by HPLC method; details: buffer
[5] = target: T3, Nitric oxide synthase, inducible (Mus musculus) (UniProt P29477); test: Inhibition of mouse iNOS expressed in insect Sf9 cells assessed as residual activity at 100 uM by Griess assay relative to control
T3 sequence (whole entry): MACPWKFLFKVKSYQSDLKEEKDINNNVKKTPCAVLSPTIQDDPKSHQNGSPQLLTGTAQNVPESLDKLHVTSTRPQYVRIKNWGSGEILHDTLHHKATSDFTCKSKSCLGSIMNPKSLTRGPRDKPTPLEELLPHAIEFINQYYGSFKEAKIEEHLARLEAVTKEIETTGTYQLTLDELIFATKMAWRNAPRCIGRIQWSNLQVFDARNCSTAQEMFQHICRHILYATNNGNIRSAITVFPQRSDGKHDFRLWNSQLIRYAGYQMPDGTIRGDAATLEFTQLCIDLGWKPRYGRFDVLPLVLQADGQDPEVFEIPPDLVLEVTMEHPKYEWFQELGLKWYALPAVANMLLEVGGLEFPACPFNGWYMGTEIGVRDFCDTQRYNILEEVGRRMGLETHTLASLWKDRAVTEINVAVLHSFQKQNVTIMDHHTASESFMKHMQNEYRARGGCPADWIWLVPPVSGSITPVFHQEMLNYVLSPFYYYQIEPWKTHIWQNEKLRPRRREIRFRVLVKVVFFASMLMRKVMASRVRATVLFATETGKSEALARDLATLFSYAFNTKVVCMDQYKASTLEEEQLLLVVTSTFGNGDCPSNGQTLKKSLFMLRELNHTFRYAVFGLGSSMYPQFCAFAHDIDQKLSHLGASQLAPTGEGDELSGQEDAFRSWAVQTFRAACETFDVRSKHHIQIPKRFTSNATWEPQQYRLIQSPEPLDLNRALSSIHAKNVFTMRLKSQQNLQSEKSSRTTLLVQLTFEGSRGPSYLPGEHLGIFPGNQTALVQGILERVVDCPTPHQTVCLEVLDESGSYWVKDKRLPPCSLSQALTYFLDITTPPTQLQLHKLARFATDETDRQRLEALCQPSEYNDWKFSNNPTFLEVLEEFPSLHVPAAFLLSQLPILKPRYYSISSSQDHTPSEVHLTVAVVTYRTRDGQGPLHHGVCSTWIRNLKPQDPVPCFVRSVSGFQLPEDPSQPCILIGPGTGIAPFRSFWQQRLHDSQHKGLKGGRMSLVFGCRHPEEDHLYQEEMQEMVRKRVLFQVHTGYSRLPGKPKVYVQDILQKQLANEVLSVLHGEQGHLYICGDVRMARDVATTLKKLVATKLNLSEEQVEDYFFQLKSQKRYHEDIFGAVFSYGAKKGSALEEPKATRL
In short: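 Murine iNOS produced in Sf9 insect cells. Buffer: 50 mM triethanolamine pH 7.5, 1 mM CHAPS, 10 mM 2-mercaptoethanol, 0.5 mM EDTA. Additions: 1 mM Mg2+, 5 µM FAD, 5 µM FMN, 0.5 mM NADPH, 10 µM H4B, 10 µg/ml CaM, 1 mM L-arginine. Compound at 100 µM final, 37 °C for 20 min. NADPH removed with LDH/pyruvate, then Griess read at 543 nm. Values are % of 1% DMSO control, 5 experiments.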

Sequence of Nitric oxide synthase, inducible (Homo sapiens) (P35228 whole entry): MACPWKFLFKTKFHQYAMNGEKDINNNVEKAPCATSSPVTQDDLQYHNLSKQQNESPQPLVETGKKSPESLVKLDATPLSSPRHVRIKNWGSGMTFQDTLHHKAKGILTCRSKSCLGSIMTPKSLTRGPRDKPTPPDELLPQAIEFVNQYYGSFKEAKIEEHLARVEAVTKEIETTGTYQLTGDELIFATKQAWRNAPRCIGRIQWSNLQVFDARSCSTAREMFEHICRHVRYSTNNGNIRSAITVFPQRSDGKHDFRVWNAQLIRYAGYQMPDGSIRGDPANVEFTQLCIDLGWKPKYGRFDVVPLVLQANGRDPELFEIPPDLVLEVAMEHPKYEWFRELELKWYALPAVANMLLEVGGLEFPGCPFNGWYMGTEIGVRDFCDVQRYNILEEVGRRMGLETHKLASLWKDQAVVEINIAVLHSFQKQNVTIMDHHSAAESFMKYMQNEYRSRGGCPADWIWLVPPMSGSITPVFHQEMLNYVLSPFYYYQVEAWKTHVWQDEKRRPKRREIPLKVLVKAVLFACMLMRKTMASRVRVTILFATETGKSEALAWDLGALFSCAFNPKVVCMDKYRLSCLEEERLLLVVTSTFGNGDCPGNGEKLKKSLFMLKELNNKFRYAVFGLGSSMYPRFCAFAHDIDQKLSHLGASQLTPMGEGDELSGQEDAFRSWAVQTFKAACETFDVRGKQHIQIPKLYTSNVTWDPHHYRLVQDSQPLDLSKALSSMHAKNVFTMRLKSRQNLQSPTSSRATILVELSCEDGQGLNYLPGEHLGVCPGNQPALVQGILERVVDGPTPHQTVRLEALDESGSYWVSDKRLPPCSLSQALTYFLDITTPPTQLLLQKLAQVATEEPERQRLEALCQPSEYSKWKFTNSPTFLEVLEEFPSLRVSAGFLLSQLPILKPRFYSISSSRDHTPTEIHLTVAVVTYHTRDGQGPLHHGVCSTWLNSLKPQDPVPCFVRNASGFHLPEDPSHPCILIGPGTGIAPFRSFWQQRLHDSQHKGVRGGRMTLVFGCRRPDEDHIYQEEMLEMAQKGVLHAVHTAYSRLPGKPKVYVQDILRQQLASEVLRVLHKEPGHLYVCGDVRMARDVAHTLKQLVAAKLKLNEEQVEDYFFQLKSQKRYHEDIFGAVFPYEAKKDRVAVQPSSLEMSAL

Compound | Activity [1] [%] | Activity [2] [%] | Activity [3] [%] | logD [4] | Activity [5] [%]
Cc1cc(C)nc(N)c1 | 7 | 12 | – | – | –
COc1ccc(C(=O)C2CN=C3C=CC=CN3C2)cc1 (stereo not drawn) | – | – | 90 | 1.5 | 100
CC1=CC=CC2=NCC(C(=O)c3ccccc3)CN12 (stereo not drawn) | – | – | 93 | 1.5 | 104
COc1cc(C(=O)C2CN=C3C=CC=CN3C2)cc(OC)c1OC (stereo not drawn) | – | – | 86 | – | 105
CC1=CC=CN2CC(C(=O)c3ccccc3)CN=C12 (stereo not drawn) | – | – | 92 | – | 103
COc1ccc2cc(C(=O)C3CN=C4C=C(C)C=C(C)N4C3)ccc2c1 (stereo not drawn) | 95 | 121 | – | 1.9 | –
COc1ccc(C(=O)C2CN=C3C=CC=CN3C2)cc1OC (stereo not drawn) | – | – | 91 | 1.4 | 123
CC1=CC=CN2CC(C(=O)c3ccc(C)cc3)CN=C12 (stereo not drawn) | – | – | 93 | 1.6 | 100
CC1=CC=CC2=NCC(C(=O)c3ccc4cc(C)ccc4c3)CN12 (stereo not drawn) | 88 | 75 | – | 2.1 | –
Nc1ccccn1 | 95 | 94 | – | – | –
Cc1cccc(N)n1 | 47 | 83 | – | – | –
O=C(c1ccc(F)cc1)C1CN=C2C=CC=CN2C1 (stereo not drawn) | 67 | 79 | – | – | –
Cc1ccnc(N)c1 | 29 | 50 | – | – | –
COc1ccc2cc(C(=O)C3CN=C4C=CC=C(C)N4C3)ccc2c1 (stereo not drawn) | 80 | 6 | – | 1.9 | –

Further lines, results first:

Activity [1] [%] | Activity [2] [%] | Activity [3] [%] | logD [4] | Activity [5] [%] | Compound
85 | 46 | – | – | – | CC1=CC2=NCC(C(=O)c3ccc(-c4ccc(F)cc4)cc3)CN2C=C1 (stereo not drawn)
70 | 42 | – | – | – | CC1=CC2=NCC(C(=O)c3ccc(C4CCCCC4)cc3)CN2C=C1 (stereo not drawn)
86 | 20 | – | 2.1 | – | CC1=CC=CC2=NCC(C(=O)c3ccc(-c4ccccc4)cc3)CN12 (stereo not drawn)
– | – | 87 | – | 97 | CCOc1ccc(C(=O)C2CN=C3C=C(C)C=CN3C2)cc1 (stereo not drawn)
101 | 46 | – | – | – | COc1ccc(COc2ccc(C(=O)C3CN=C4C=C(C)C=CN4C3)cc2)cc1 (stereo not drawn)
54 | 75 | – | – | – | CC1=CC2=NCC(C(=O)c3ccc(C#N)cc3)CN2C=C1 (stereo not drawn)
93 | 94 | – | – | – | CC1=CC2=NCC(C(=O)c3ccc(C(=O)O)cc3)CN2C=C1 (stereo not drawn)
96 | 86 | – | – | – | CC1=CC2=NCC(C(=O)c3ccc(-c4ccc(O)cc4)cc3)CN2C=C1 (stereo not drawn)
73 | 75 | – | – | – | CC1=CC2=NCC(C(=O)c3ccc(OCc4ccccc4)cc3)CN2C=C1 (stereo not drawn)
98 | 91 | – | – | – | CC1=CC2=NCC(C(=O)c3ccc(-c4ccc(C(=O)O)cc4)cc3)CN2C=C1 (stereo not drawn)
30 | 46 | – | – | – | CC1=CC2=NCC(C(=O)c3ccc(O)cc3)CN2C=C1 (stereo not drawn)
